Sampled rows, rich in hits. Any-hit rate of the full collection: about 2.6%.
SENP7 inh – SENP7 protease inhibitors, primary screen, biochemical, luminescence, uHTS. Sentrin-specific protease 7 (Homo sapiens), Q9BQF6. inhibition, % at 5 µM. 1.5% of 330,000 active. AID 434973, 2010. recombinant SENP7, Z-RLRGG-aminoluciferin luminescence, 40 min;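 active means inhibition above about 50% at the single test dose, limit read from the data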;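 further: plate controls were DMSO with enzyme for no effect and no enzyme buffer wells for full effect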
Target sequence (Q9BQF6 706-1050 limits assumed): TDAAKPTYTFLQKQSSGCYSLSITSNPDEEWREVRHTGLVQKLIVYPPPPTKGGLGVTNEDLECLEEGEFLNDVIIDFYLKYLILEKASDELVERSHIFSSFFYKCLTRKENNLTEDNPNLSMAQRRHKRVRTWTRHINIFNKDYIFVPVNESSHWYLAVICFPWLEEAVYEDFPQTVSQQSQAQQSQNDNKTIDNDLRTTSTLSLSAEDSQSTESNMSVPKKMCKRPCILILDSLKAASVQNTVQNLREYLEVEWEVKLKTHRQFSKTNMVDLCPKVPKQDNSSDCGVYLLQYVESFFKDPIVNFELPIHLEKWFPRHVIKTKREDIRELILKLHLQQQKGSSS
SENP1 inh – human SENP1 catalytic domain inhibitors, primary screen, biochemical, FRET, uHTS; recombinant SENP1 catalytic domain, CyPet-SUMO1-YPet FRET cleavage; inhibition, % at 10 µM; 0.21% of 360,000 active;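 active means inhibition at least 30% at 10 µM, raw YFP signal under a set limit, fluorescence ratio 0.5 to 1.5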;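 further: 0% = enzyme with DMSO and 100% = no enzyme wells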
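Test system: hSENP1 catalytic domain, recombinant; Amount: 20 pM final SENP1 enzyme; Medium: Tris pH 8 buffer plus EDTA, NaCl, BME, BSA, NP40, catalase; Schedule: 50 min enzyme reaction, room temperature, light-protected; Technique: FRET fluorescence in CFP and YFP emission channels; Controls: no-enzyme wells low, DMSO-plus-enzyme wells high control.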
SENP6 inh – SENP6 protease inhibitors, primary screen, biochemical, luminescence, uHTS; Sentrin-specific protease 6 (Homo sapiens), Q9GZR1; Recombinant SENP6 catalytic domain, aminoluciferin luminescence; inhibition, % at 10 µM; 1.8% of 330,000 active;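 active means inhibition above about 50% at the single tested dose, limit read from the data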;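 further: plate controls were DMSO wells with enzyme for no effect and DMSO wells lacking enzyme for full effect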
SENP8 block-1 – human SENP8 protease inhibitors, primary screen, biochemical, fluorescence, Nedd8 protein substrate, uHTS; 0.64% of 360,000 active; recombinant SENP8; inhibition, % at 20 µM; in the data active means inhibition mostly above about 40%, no sharp cut-off; inactive means mostly below about 27%
Target sequence (Q96LD8 whole entry, looked up): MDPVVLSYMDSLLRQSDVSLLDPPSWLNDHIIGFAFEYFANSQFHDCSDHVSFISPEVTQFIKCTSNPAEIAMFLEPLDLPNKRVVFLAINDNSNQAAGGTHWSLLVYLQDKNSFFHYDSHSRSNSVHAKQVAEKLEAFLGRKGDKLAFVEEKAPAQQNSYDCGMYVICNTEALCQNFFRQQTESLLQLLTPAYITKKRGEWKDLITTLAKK
SENP8 block-2 – SENP8 protease inhibitors, primary screen, biochemical, luminescence | purified SENP8, Z-RLRGG-aminoluciferin cleavage | inhibition, % at 10 µM | 1.2% of 330,000 active; in the data active means inhibition above about 50%
Platelet DG rel – inhibitors of platelet dense granule secretion, primary screen, cell-based, MLPCN, human platelets. inhibition, %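 (compounds screened at 7.5 µM in platelet-rich plasma)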. 0.22% of 300,000 active. AID 1663, 2009. human platelet-rich plasma, SFLLRN dense granule ATP release, luminescence;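 active means mean replicate score, as percent of positive control, at or above 50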
SENP8 inh conf – human SENP8 protease inhibitors, confirmation, biochemical, Nedd8 protein substrate, single concentration; shares compounds with SENP8 block-1; purified SENP8, Nedd8-AMC/pro-Nedd8 cleavage fluorescence, 30 min; inhibition, % at 25 µM; 15% of 1,400 active; AID 624319, 2012; in the data active means inhibition mostly above about 39%, no sharp cut-off; inactive means mostly below about 34%
Numbers without * were called inactive.

CCN(C[C@H]1N[C@@](C)(C(=O)OC)[C@H]2C(=O)N(C)C(=O)[C@@H]12)S(=O)(=O)c1ccc(OC)cc1 was read as SENP7 inh -5, SENP1 inh -1, SENP6 inh 3, SENP8 block-1 16 and SENP8 block-2 2.
`CCCC(=O)NC1=C(Cl)C(=O)c2ccccc2C1=O` gave SENP1 inh 1 and SENP8 block-1 35.
Screening Cc1nn(C)c(C)c1S(=O)(=O)N(CC(=O)NCCCN1CCC(C)CC1)c1ccc(C(C)C)cc1 returned SENP7 inh -13, SENP1 inh 2, SENP6 inh -8, SENP8 block-1 8, SENP8 block-2 -1 and Platelet DG rel -1.
`CN1OC[C@@H]2CN(Cc3ccccc3)[C@H](c3cccc(-c4ccccc4)c3)C[C@@H]21` gave SENP1 inh 0 and SENP8 block-1 3.
`O=[N+]([O-])c1ccc(O)c(/C=N/Nc2nc3ccccc3[nH]2)c1` gave SENP7 inh -8, SENP1 inh 12, SENP6 inh 30, SENP8 block-1 34, SENP8 block-2 23 and Platelet DG rel 0.
Screening CC(Sc1ccsc1[N+](=O)[O-])C(=O)NCCc1ccc(Cl)cc1 (centres undefined) returned SENP7 inh -1, SENP1 inh 1, SENP6 inh 8, SENP8 block-1 42*, SENP8 block-2 5, Platelet DG rel -2 and SENP8 inh conf 15.
`Cc1ccc(C(=O)Nc2cccc(C(=O)N3CCOCC3)c2)cc1` gave SENP7 inh 1, SENP1 inh 2, SENP6 inh -2, SENP8 block-1 9, SENP8 block-2 -1 and Platelet DG rel 0.
Cc1ccccc1N1C(=O)CC(N(O)c2ccccc2)C1=O (centres undefined) was read as SENP7 inh 0, SENP1 inh 2, SENP6 inh -3, SENP8 block-1 13, SENP8 block-2 0 and Platelet DG rel 4.
Screening Cc1[nH][nH]c(=O)c1C(c1ccc(-c2cccc(Cl)c2)o1)c1c(C)[nH][nH]c1=O returned SENP7 inh 10, SENP1 inh -2, SENP6 inh 43, SENP8 block-1 79*, SENP8 block-2 20, Platelet DG rel 4 and SENP8 inh conf 85*.
Screening C[C@@H]1CN(C(=O)c2nc3ccc(Cl)cn3c2CN2CCc3sccc3C2)C[C@H](C)O1 returned SENP7 inh -4, SENP1 inh -11, SENP6 inh 8, SENP8 block-1 43*, SENP8 block-2 4, Platelet DG rel 0 and SENP8 inh conf 21.
`Cc1cc(C)cc(NC(=O)CN(C)S(=O)(=O)c2cnc[nH]2)c1` gave SENP7 inh 1, SENP1 inh -1, SENP6 inh 0, SENP8 block-1 42*, SENP8 block-2 -6, Platelet DG rel 5 and SENP8 inh conf -5.
`COCOc1cc(O)c(C(=O)/C=C/c2ccccc2)c(OCOC)c1` gave SENP7 inh -9, SENP1 inh 3, SENP6 inh 7, SENP8 block-1 51*, SENP8 block-2 12, Platelet DG rel -1 and SENP8 inh conf 6.
Screening C[C@@H]1CN([C@@H](C)CO)S(=O)(=O)c2ccc(Br)cc2O[C@H]1CN(C)C(=O)c1ccccc1 returned SENP1 inh 0 and SENP8 block-1 0.
O=C(c1ccc(O)cc1)c1ccc(O)cc1O was read as SENP7 inh -2, SENP1 inh -2, SENP6 inh -6, SENP8 block-1 16, SENP8 block-2 3 and Platelet DG rel 9.
`COc1cccc(C2=NOC(C(=O)N3CCc4ccccc4C3)C2)c1` (centres undefined) gave SENP7 inh 5, SENP1 inh -6, SENP6 inh 8, SENP8 block-1 51*, SENP8 block-2 -1, Platelet DG rel 3 and SENP8 inh conf 61*.
O=C(O)c1ccc(Cl)c(S(=O)(=O)NCc2ccco2)c1 was read as SENP7 inh 4, SENP1 inh 2, SENP6 inh -10, SENP8 block-1 43*, SENP8 block-2 -13, Platelet DG rel 4 and SENP8 inh conf -8.
`Cc1cc(OCC(=O)Nc2ccc(Br)cc2)cc2c1C(=O)CC(C)(C)O2` gave SENP7 inh 2, SENP1 inh 1, SENP6 inh -8, SENP8 block-1 41*, SENP8 block-2 -8, Platelet DG rel -1 and SENP8 inh conf 16.
For CC(C)S(=O)(=O)c1ccc(C(=O)Nc2ccc(F)cc2F)cn1 the results were SENP7 inh 2, SENP1 inh 5, SENP6 inh 13, SENP8 block-1 11, SENP8 block-2 -5 and Platelet DG rel 7.
Cc1[nH]nc(N2CCCCC2)c1[N+](=O)[O-] was read as SENP7 inh 5, SENP1 inh 1, SENP6 inh -5, SENP8 block-1 44*, SENP8 block-2 1, Platelet DG rel -3 and SENP8 inh conf 6.
For CCC(CO)Oc1cc(NCc2ccncc2)c2ncn(C(C)C)c2c1 (centres undefined) the results were SENP7 inh 3, SENP1 inh -21, SENP6 inh 6, SENP8 block-1 41*, SENP8 block-2 6 and SENP8 inh conf 29.
Cc1cc(O)c(C(C)C)cc1N=Cc1ccc([N+](=O)[O-])cc1 was read as SENP1 inh 2, SENP8 block-1 95* and SENP8 inh conf 11.
For CCc1cc(C(=O)NNC(=S)Nc2cc(C)ccc2C)cs1 the results were SENP7 inh 41, SENP1 inh 3, SENP6 inh 40, SENP8 block-1 10, SENP8 block-2 22 and Platelet DG rel 6.
Screening CCOC(=O)/C(C#N)=C1/C=Cc2ccccc2N1CC returned SENP7 inh 2, SENP1 inh 0, SENP6 inh -8, SENP8 block-1 41*, SENP8 block-2 5, Platelet DG rel 1 and SENP8 inh conf 18.
For Clc1cc(Cl)cc(C2=NCCC(c3ccccc3)O2)c1 (centres undefined) the results were SENP7 inh -3, SENP6 inh 0, SENP8 block-2 -2 and Platelet DG rel 0.
